STAT3 act – activators of IL-6 induced STAT3 signaling; U3A cells, IL-6 STAT3-luciferase reporter, luminescence; 100% = signal with IL-6 EC80 alone; activation (% of control), % at 5.6 µM; 190,000 compounds, 0.91% hits;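 active means activation above the screen-wide mean of compound activation plus 3 SD, cut at about 130% in these data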;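 further: 0% = background luminescence of wells with medium and substrate only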
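Material: human STAT1-deficient U3A cells with stable STAT3-luciferase reporter / Probe or stimulus: IL-6 stimulus at 33 ng/mL final / Schedule: 1 h compound pre-exposure, 6 h IL-6 stimulation, 37 °C / Technique: luminescence / Read-out basis: percent of IL-6-only median luminescence / Control set: IL-6-only high control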
STAT1 blocker – reduces IFN-gamma driven STAT1 reporter signal; NIH 3T3 STAT1-luciferase reporter, luminescence; inhibition, % at 5.5 µM; 200,000 compounds, 0.35% hits;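 active means inhibition above a set limit, the mean inhibition across all tested compounds plus 3 SD, cut at about 34% in these data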;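 further: 0% = IFN-gamma with DMSO and 100% = IFN-gamma with 300 µM nifuroxazide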
STAT3 blocker – reduces IL-6 driven STAT3 reporter signal. inhibition, % at 5.5 µM. U3A cells, IL-6 STAT3-luciferase reporter, luminescence; host cell line lacks STAT1. 190,000 compounds, 0.89% hits;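 active means inhibition above the mean inhibition across all screened compounds plus 3 SD, cut at about 44% in these data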;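 further: 0% = DMSO only wells and 100% = 100 µM nifuroxazide control wells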
STAT1 act – STAT1 signaling activation; NIH 3T3 STAT1-luciferase reporter, IFN-gamma, luminescence; 100% = IFN-gamma alone, no compound; activation (% of control), % at 5.5 µM; 200,000 compounds, 2.6% hits;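 active means activation above the screen-wide mean activation plus 3 SD, cut at about 130% in these data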;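 further: raw ratio to IFN-gamma control signal so 100% means no change and 0% no light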
APP 5'UTR act – activates APP 5'UTR luciferase reporter; SH-SY5Y APP 5'UTR luciferase reporter, luminescence; zero percent = DMSO vehicle wells; 190,000 compounds, 1% hits; AID 1276; activation, % at 2 µM;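 active means activation above a set limit, based on mean plus 3 SD of controls, cut at about 140% in these data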
NF-kB expr up – compounds increasing NF-kB expression in human neuronal cells; NF-kB reporter expression; hits give high values; fold change at 12.5 µM; 190,000 compounds, 1.6% hits; AID 1239; in the data active means fold change above about 3.3
* hit, by the source's call; · = not tested or not shown. The list is not random: actives were taken first. Their share in the collection is about 4.9%.

SMILES | STAT3 act | STAT1 blocker | STAT3 blocker | STAT1 act | APP 5'UTR act | NF-kB expr up
O=C(NCc1ccccn1)Nc1cccc(NC(=O)NCc2ccccn2)c1 | 108.7 | -10.3 | -5.9 | 107.8 | 12.3 | 1.6
Oc1ccc(-c2nc(-c3ccc(O)c(O)c3)cs2)cc1 | 115.2 | 6.4 | -11.0 | 95.1 | -93.6 | 3.81*
Cc1cccnc1Nc1nc(-c2ccc(O)cc2O)cs1 | 97.4 | -23.2 | 6.0 | 121.0 | 35.9 | 3.88*
COc1ccc(NC(=O)c2ccccc2C)c(OC)c1 | 90.5 | 2.9 | 15.3 | 97.4 | -0.3 | 1.18
Cc1cc(C=C2C(=O)c3ccccc3C2=O)c(C)n1-c1cccc(C(=O)O)c1 | 98.6 | -7.3 | 9.9 | 107.1 | 39.9 | 0.71
Cc1cccc(C(=O)Nc2sc(C)c(-c3ccccc3)c2C#N)c1 | 93.9 | -36.4 | 10.6 | 133.4* | 27.4 | 3.52*
CC(=O)Nc1cc(OC(C)=O)c2nonc2c1OC(C)=O | 105.5 | 95.0* | -1.9 | 12.0 | -16.6 | ·
Cc1ccc2c(c1)C(=O)C(=O)N2CCCOc1ccccc1C | 97.1 | -7.5 | 5.7 | 105.4 | 53.3 | 1.24
CCOC(=O)c1c(C)[nH]c(C)c1C(=O)COC(=O)c1ccc(Cl)c(S(=O)(=O)NCc2ccccc2)c1 | 99.2 | 11.0 | -0.6 | 89.9 | · | 0.56
O=C(O)C(=O)/C(=C\c1cccc(Cl)c1)c1ccc2ccccc2n1 | 129.4 | -39.0 | -31.4 | 137.3* | 45.6 | 1.3
Cc1cccc(-n2ncc3c(N)ncnc32)c1 | 93.0 | -10.2 | 14.6 | 110.9 | -0.7 | 1.81
CC1=C(C(=O)Nc2ccccc2)C(c2ccc(C)cc2)N=C(Nc2nc3ccccc3o2)N1 (stereo not given) | 93.2 | -6.2 | 15.5 | 105.5 | 6.4 | 1.01
CC(C)c1ccccc1NC(=O)COC(=O)Cc1ccsc1 | 107.4 | 2.0 | -10.4 | 98.2 | 4.6 | 1.05
CCOC(=O)c1cc(-c2ccccc2)sc1N | 101.1 | -38.2 | 2.2 | 135.1* | 27.6 | 2.42
CC1CCCN(C(=O)C(C)Sc2nc(-c3ccccc3)cc(C(F)(F)F)n2)C1 (stereo not given) | 94.9 | 3.0 | 12.6 | 97.2 | · | 0.73
Fc1cccc(/C=N/Nc2ncnc3nc[nH]c23)c1 | 79.3 | -42.4 | 24.0 | 138.5* | 17.4 | 2.08
CCCC(=O)Nc1sc2c(c1C#N)CCCCC2 | 115.6 | -20.0 | -16.9 | 118.5 | 14.2 | 3.86*
CCN(CC)c1ccc(N=Nc2ncn[nH]2)cc1 | 92.9 | -2.1 | 13.2 | 103.6 | 48.9 | 2.56
Cc1ccnc(NC(=O)/C=C/c2ccccc2[N+](=O)[O-])c1 | 70.6 | -1.3 | 37.7 | 99.9 | 141.8* | 7.72*
COc1ccc(F)cc1C(=O)C1CCCN(C(=O)c2cccc(N(C)C)c2)C1 (stereo not given) | 102.4 | -0.2 | 2.4 | 98.5 | 10.6 | ·
CC(C)Cc1cc(C(=O)NCc2ccco2)no1 | · | -34.6 | · | 130.1* | 22.1 | 2.02
Clc1ccsc1-c1csc(-c2cccnc2)n1 | 130.6 | -31.2 | -27.2 | 128.9* | 27.5 | 2.4
O=C(CSc1nnc(-c2ccccc2Cl)o1)Nc1ccccn1 | 94.3 | -20.8 | 13.4 | 117.3 | 129.2 | 2.27
O=C1CCC/C1=C/Nc1ccc2c(c1)OCO2 | 108.2 | -20.8 | -5.2 | 118.5 | 12.5 | 0.9
CCOC(=O)Cn1cc(C#N)c2ccccc21 | 101.6 | -0.2 | 5.3 | 98.3 | 16.6 | 0.96
SMILES | STAT3 act | STAT1 blocker | STAT3 blocker | STAT1 act | APP 5'UTR act | NF-kB expr up
CC(C)c1ccc(CNc2ccc([N+](=O)[O-])cn2)cc1 | 108.8 | -43.3 | 1.4 | 137.6* | 73.5 | 2.31
COc1ccc(C(=O)NC(=O)Nc2cc(C)ccn2)cc1 | 16.6 | 39.5* | 96.8* | 64.2 | 159.3* | 1.86
CCCCSc1nc2c(cnn2-c2ccccc2)c(=O)n1N | 88.3 | -45.6 | 18.8 | 140.9* | 167.5* | 4.7*
CNc1nc(C)c(C(=O)OCc2ccccc2)s1 | 101.2 | -17.1 | 0.5 | 115.9 | 28.0 | 4.95*
COc1ccc(C(=O)NCc2ccc(-n3cccc3)cc2)cc1OC | 103.5 | 1.0 | -2.9 | 96.8 | -1.1 | 1.56
CCS(=O)(=O)Nc1ccc(-c2nc3cccnc3s2)cc1 | · | 11.7 | · | 88.2 | 197.3* | 1.98
O=C(Nc1ccc(NC(=O)c2ccco2)nc1)c1ccccn1 | 78.2 | -27.7 | 30.4 | 127.5 | 106.2 | 2.82
CC(C)(C)c1csc(N/N=C/c2cccnc2)n1 | 95.9 | -53.7 | 4.9 | 150.4* | 77.1 | 3.02
CC(C)COC(=O)/C(C#N)=C/c1c[nH]c2ccccc12 | 101.7 | -7.5 | -6.6 | 106.8 | 53.3 | 1.84
Cc1oc(-c2ccc(Cl)cc2)nc1CN1CCCC(C(=O)NCc2ccco2)C1 (stereo not given) | 97.5 | 7.7 | 5.5 | 93.0 | 16.9 | 0.61
Cn1/c(=N/N=C/c2ccc(N3CCOCC3)cc2)sc2ccccc21 | 93.0 | -30.9 | 8.5 | 129.0* | 23.9 | 1.77
Cn1c(NC(=O)CCc2ccccc2)cc(=O)n(C)c1=O | 121.4 | -42.1 | -21.3 | 138.2* | 50.1 | 2.24
C=CCn1c(SCC(=O)NC(=O)c2cccc([N+](=O)[O-])c2)nnc1-c1ccccc1 | 100.6 | -2.1 | 0.6 | 101.5 | 19.8 | 1.12
CCOC(=O)c1c(NC(=O)COc2cccc3c2CCN(CC)C3=O)sc2c1CCC2 | 97.3 | -1.1 | 5.4 | 101.0 | 6.4 | 0.65
Cc1ccc(O)c(-c2cc(-c3cccc(Br)c3)n[nH]2)c1 | 100.4 | -7.5 | 5.2 | 106.6 | 32.7 | 2.1
O=C(CSCc1ccccc1Cl)Nc1ccc2c(c1)OCCO2 | 101.7 | -7.4 | 4.5 | 106.7 | 137.3* | 2.04
CCC(Sc1ncnc2c1nnn2-c1ccc(F)cc1)C(=O)OC (stereo not given) | 96.9 | -18.6 | 4.4 | 116.8 | 8.9 | 2.12
N/C(=N\OC(=O)c1ccccc1Cl)c1ccccc1 | 99.2 | -0.4 | 1.3 | 100.4 | 166.1* | 7.68*
COc1ncnc2c1oc1ccccc12 | 113.3 | -52.4 | -13.2 | 146.1* | 99.5 | 3.33*
CN(Cc1ccccc1)C(=O)[C@H]1CCC(=O)N1Cc1ccco1 | 100.4 | -0.3 | 1.1 | 100.3 | 23.8 | 1.17
O=C(N/N=C/c1ccc2c(c1)OCO2)c1ccc(Br)o1 | 111.2 | -46.5 | -19.0 | 142.4* | 50.7 | 3.53*
c1cncc(-c2nc(-c3ccc4c(c3)OCO4)cs2)c1 | 98.8 | -47.0 | 4.9 | 143.2* | 53.7 | 2.55
Cc1cccc(C2c3[nH]c4ccccc4c3CCN2C(=O)c2cc(C(C)C)nc(N)n2)n1 (stereo not given) | 129.9 | 2.0 | -27.5 | 98.0 | 13.0 | 0.89
CCNC(=S)N/N=C/c1cc(C)n(-c2ccc(Cl)cc2)c1C | 106.1 | -49.9 | 1.0 | 144.3* | 19.6 | 1.02
Cc1ccc(-c2cc(N)n[nH]2)cc1 | 130.8 | -7.5 | -36.3 | 106.9 | -8.2 | 1.45
Cc1ccc2oc(C(=O)Nc3nnc(C)s3)c(C)c2c1 | 77.4 | -44.4 | 27.2 | 140.9* | 7.8 | 4.7*

Screening data: PubChem, several laboratories
